Type in all cases: functional
The subject of assay [1] is Klebsiella pneumoniae. Briefly: tested for its efficacy against systemic murine infection caused by Klebsiella pneumoniae A. In a few lines:
(§1)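 CD1 Swiss albino mice (18-20 g) were infected intraperitoneally with 0.5 mL of diluted culture. Within 5 min they received 1.0 mL test solution subcutaneously at the dorsal neck, in dilutions spanning 250–0.05 mg/kg. P. aeruginosa groups received a second dose at 3 h. Groups were six mice. ED50 was calculated by Reed–Muench interpolation of cumulative survival.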

Assay [2] relates to Streptococcus pneumoniae. The assay is described as follows: Tested for its efficacy against systemic murine infection caused by Streptococcus pneumoniae 6301. The procedure, abridged: as §1
Assay [3] has as its system Streptococcus pneumoniae. Briefly: In vitro minimum inhibitory concentration was measured against Streptococcus pneumoniae 6301 strain. The procedure, abridged:
(§2)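 Streptococci were tested on brain heart infusion agar plus 20 units/mL catalase, Proteus on Mueller-Hinton with 3% agar, and others on Mueller-Hinton agar. Inocula were 100-fold-diluted overnight cultures, about 3 × 10^4 CFU/spot, read after overnight incubation at 36 °C.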

In assay [4] the test system is Klebsiella pneumoniae. The assay is described as follows: Tested for its efficacy against systemic murine infection caused by Klebsiella pneumoniae A. The procedure, abridged: as §1
A further assay has as its system Proteus mirabilis. Briefly: In vitro minimum inhibitory concentration was measured against Proteus mirabilis 90 strain. The procedure, abridged:
as §2

SMILES strings stand for the structures. Converted amounts (≈) assume the structure as drawn.

A word on the ED50: it is the dose that gives a 50% effect, or the effect in half of the subjects. The low end stands for greater potency, the high end for weaker potency. In the assay on Klebsiella pneumoniae [1], `CO/N=C(\C(=O)N[C@@H]1C(=O)N2C(C(=O)O)=C(COC(C)=O)CS[C@H]12)c1csc(N)n1` [CEFOTAXIME] yielded an ED50 of 45 mg/kg.

As a reminder, the MIC is the least concentration at which growth counts as inhibited. Turning to `CO/N=C(\C(=O)N[C@@H]1C(=O)N2C(C(=O)O)=C(CN3CCN(c4cc5c(cc4F)c(=O)c(C(=O)O)cn5C4CC4)CC3)CS[C@H]12)c1csc(N)n1`, the figures for the ED50 with Streptococcus pneumoniae [2] and with Klebsiella pneumoniae [4] were 54 mg/kg and 25 mg/kg, respectively. For the same molecule, the MIC came to 0.063 µg/mL (≈ 0.0867 µM) against Streptococcus pneumoniae [3] and 2 µg/mL (≈ 2.75 µM) against Proteus mirabilis.

Values taken from ChEMBL document CHEMBL1127320, “Dual-action cephalosporins incorporating a 3'-tertiary-amine-linked quinolone” (J Med Chem, 1994).
